Laboratory results published in ChEMBL document CHEMBL3351871, “Potent, long-acting cyclopentane-1,3-Dione thromboxane (A2)-receptor antagonists” (ACS Med Chem Lett, 2014).
Calls of active or inactive are those of the source. No cut-off for these calls is given here.

Assays:
[1] = molecular target: T1, Thromboxane A2 receptor (Homo sapiens, UniProt P21731); test: Antagonist activity against human thromboxane A2 receptor alpha expressed in QBI-HEK293A cells assessed as reduction in I-BOP-induced inositol monophosphate production incubated for 15 to 60 mins before I-BOP addition by HTRF assay; format: functional, cell-based, HEK293-A
T1 sequence (P21731 whole entry): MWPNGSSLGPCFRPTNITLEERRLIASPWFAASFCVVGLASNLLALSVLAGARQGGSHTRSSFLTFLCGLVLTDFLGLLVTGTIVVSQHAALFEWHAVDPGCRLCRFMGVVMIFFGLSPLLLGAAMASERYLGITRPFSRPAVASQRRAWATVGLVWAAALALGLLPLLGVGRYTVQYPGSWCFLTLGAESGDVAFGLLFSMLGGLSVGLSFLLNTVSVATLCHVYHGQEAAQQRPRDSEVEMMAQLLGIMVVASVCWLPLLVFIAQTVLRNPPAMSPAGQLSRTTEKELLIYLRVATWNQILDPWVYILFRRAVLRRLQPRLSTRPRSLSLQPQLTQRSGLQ
In short: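 Stably transfected HEK-293 cells expressing human TP receptor α preincubated 15 min with a range of antagonist concentrations, then stimulated with agonist I-BOP at 0.2 nM. IP1 (metabolite of IP3) quantified after a further 1 h as the activation read-out. IC50 from concentration–response curves; mean and SD of one or more assays run in triplicate.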

[2] = molecular target: T2, Thromboxane A2 receptor (Homo sapiens) (UniProt P21731); test: (§1) Irreversible antagonist activity against human thromboxane A2 receptor alpha expressed in QBI-HEK293A cells assessed as reduction in I-BOP-induced inositol monophosphate production at 1 uM incubated for 15 to 60 mins before I-BOP addition and measured after 6 consecutive drug washout by HTRF assay; format: functional, cell-based; conditions: HEK293-A
T2 sequence (whole entry): T1 sequence (P21731 whole entry)
In short: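 Washout variant: hTP cells preincubated 15 min with compound (1 μM; 10 μM for some), then 6 consecutive wash cycles of ~50-fold dilution each before 0.8 nM I-BOP. Relative IP1 determined. Controls received I-BOP alone or no treatment; ANOVA with Dunnett's test against the +I-BOP condition.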

[3] = molecular target: T2, Thromboxane A2 receptor (Homo sapiens); test: Antagonist activity against human thromboxane A2 receptor alpha expressed in QBI-HEK293A cells assessed as reduction in I-BOP-induced inositol monophosphate production at 1 uM incubated for 15 to 60 mins before I-BOP addition by HTRF assay; format: functional, cell-based; conditions: HEK293-A
In short: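 hTP-expressing HEK-293 cells exposed to 1 μM antagonist for 15 or 60 min, then 0.8 nM I-BOP added without washing. Relative IP1 levels measured. Controls received I-BOP alone or no treatment.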

[4] = molecular target: T2, Thromboxane A2 receptor (Homo sapiens); test: Irreversible antagonist activity against human thromboxane A2 receptor alpha expressed in QBI-HEK293A cells assessed as reduction in I-BOP-induced inositol monophosphate production at 1 uM incubated for 15 to 60 mins before I-BOP addition and measured after 4 consecutive drug washout by HTRF assay; format: functional, cell-based; conditions: HEK293-A
In short: (§2)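 TP receptor α HEK-293 cells given 1 μM compound for 15 or 60 min, then four consecutive wash cycles, each about 50-fold dilution and separated by 15 min equilibration, before 0.8 nM I-BOP. IP1 then measured. Controls received I-BOP alone or no treatment; ANOVA with Dunnett's test against the […] at each time.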

[5] = molecular target: T2, Thromboxane A2 receptor (Homo sapiens); test: Reversible antagonist activity against human thromboxane A2 receptor alpha expressed in QBI-HEK293A cells assessed as reduction in I-BOP-induced inositol monophosphate production at 1 uM incubated for 15 to 60 mins before I-BOP addition and measured after 4 consecutive drug washout by HTRF assay; format: functional, cell-based; conditions: HEK293-A; in short: as §2
[6] = molecular target: T2, Thromboxane A2 receptor (Homo sapiens); test: as §1, with “uM at 4 degC” for “uM”; format: functional, cell-based; conditions: HEK293-A
In short: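 Six-wash washout protocol (each wash ~50-fold dilution) run at 4 °C to suppress endocytosis and receptor trafficking. Human TP receptor-expressing cells, then I-BOP stimulation and IP1 read-out.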

[7] = system: Plasma; test: Stability in CD1 mouse plasma at 1 uM after 1 hr at 37 degC by UPLC-ESI-MS/MS method; format: ADME, cell-free
In short: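 Free compound concentration followed during 1 h incubation in plasma.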

[8] = molecular target: T3, Prostaglandin E2 receptor EP1 subtype (Homo sapiens) (UniProt P34995); test: Antagonist activity against human EP1 receptor expressed in QBI-HEK293A cells assessed as reduction in 17-PGE2-induced inositol monophosphate production at 1 uM incubated for 15 to 60 mins before […] addition by HTRF assay; format: functional, cell-based; conditions: HEK293-A
T3 sequence (whole entry): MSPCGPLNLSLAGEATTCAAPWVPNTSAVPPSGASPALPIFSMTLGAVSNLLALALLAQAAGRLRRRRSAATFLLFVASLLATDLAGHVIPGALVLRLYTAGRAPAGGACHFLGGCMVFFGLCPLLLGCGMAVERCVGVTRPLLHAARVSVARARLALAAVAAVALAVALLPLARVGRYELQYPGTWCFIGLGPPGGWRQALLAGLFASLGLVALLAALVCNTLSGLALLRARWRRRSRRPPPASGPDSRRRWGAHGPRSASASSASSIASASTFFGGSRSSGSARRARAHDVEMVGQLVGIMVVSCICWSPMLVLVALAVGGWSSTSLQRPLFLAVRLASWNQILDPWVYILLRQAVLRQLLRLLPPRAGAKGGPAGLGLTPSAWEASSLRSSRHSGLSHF

[9] = Stability in presence of 10 mM glutathione in pH 7.0 aqueous buffer after 3 hrs; format: physicochemical; conditions: pH 7, 3 h
In short: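 Equimolar glutathione and CPD derivative, each at 10 mM, incubated in aqueous buffer at pH 7 for 3 h. Consumption of the starting dione monitored.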

[10] = molecular target: T2, Thromboxane A2 receptor (Homo sapiens); conditions: HEK293-A, 1 uM

Structure (SMILES) | IC50 [1] [nM] | inhibition [2] | inhibition [5] | further results
Cc1cccc(C)c1C1=C(OCC(C)C)CC(Cc2cccc3c2CCC(NS(=O)(=O)c2ccc(Cl)cc2)C3)C1=O (centres undefined) | 2760 |  |  | 
O=C1C(c2ccccc2)=C(O)CC1Cc1cccc(CCNS(=O)(=O)c2ccc(Cl)cc2)c1 (racemic) [listing 1 of 2 here] |  | Active |  | 
COc1ccc(C2=C(O)CC(Cc3cccc4c3CCC(NS(=O)(=O)c3ccc(Cl)cc3)C4)C2=O)cc1 (centres undefined) | 0.052 |  |  | inhibition [3]: Active; inhibition [4]: Active
Cc1ccc2c(c1CCC(=O)O)CC[C@@H](NS(=O)(=O)c1ccc(Cl)cc1)C2 [TERUTROBAN] | 16.4 |  |  | 
O=C1C(C2CCCCC2)=C(O)CC1Cc1cccc(CCNS(=O)(=O)c2ccc(Cl)cc2)c1 (centres undefined) | 892 |  | Active | 
Cc1cccc(C)c1C1=C(O)CC(Cc2cccc3c2CCC(NS(=O)(=O)c2ccc(Cl)cc2)C3)C1=O (centres undefined) | 0.015 | Active |  | inhibition [6]: Active; Stability [7]: Stable; inhibition [3]: Active; inhibition [4]: Active; inhibition [8]: inactive
Cc1cccc(C)c1C1C(=O)CCC1=O |  |  |  | Stability [9]: Stable
O=C1C(c2ccccc2)=C(O)CC1Cc1cccc2c1CCC(NS(=O)(=O)c1ccc(Cl)cc1)C2 (centres undefined) | 3.9 | Active |  | 
O=C1C(c2ccccc2)=C(O)CC1Cc1cccc(CCNS(=O)(=O)c2ccc(Cl)cc2)c1 (racemic) [listing 2 of 2 here] | 59 |  |  | 
O=C1C(Cc2ccccc2)=C(O)CC1Cc1cccc2c1CCC(NS(=O)(=O)c1ccc(Cl)cc1)C2 (centres undefined) | 29.2 | Active |  | 
CC1=C(O)CC(Cc2cccc3c2CCC(NS(=O)(=O)c2ccc(Cl)cc2)C3)C1=O (centres undefined) | 11.2 |  | Active | inhibition [3]: Active
O=C1C(c2ccccc2)=C(O)CC1Cc1cccc(CCNS(=O)(=O)c2ccc(Cl)cc2)c1 (single isomer, unassigned; (+)) |  | Active |  | 
O=C1C(c2ccc(F)cc2)=C(O)CC1Cc1cccc2c1CCC(NS(=O)(=O)c1ccc(Cl)cc1)C2 (centres undefined) | 6.5 | Active |  | 
Cc1cccc(C)c1C1=C(O)CC(Cc2cccc3c2CCCC3)C1=O (centres undefined) | 891 |  | Active | 
O=C(O)CCc1cccc(CCNS(=O)(=O)c2ccc(Cl)cc2)c1 |  |  | Active | 
O=C(O)Cc1cccc2c1CCC(NS(=O)(=O)c1ccc(Cl)cc1)C2 (centres undefined) | 10.7 |  | Active | inhibition [3]: Active; inhibition [10]: Active
